Measurements from PubChem BioAssay AID588322 (Southern Research Specialized Biocontainment Screening …, 2011).
Active and inactive are the calls of the source.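 How the source made its calls: active means compound blocking phage lysis by over 30% at some tested dose and judged capsule specific; inactive means the rest.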

Tested on: not listed separately
Experiment: T7 phage lysis of capsulated E. coli, dose response, selectivity assay for bacterial capsule biogenesis inhibitors, set 5 (AID 588322)
Conditions: E. coli EV36 T7 phage lysis, OD600 3 h; at 100 µM (top of the series)
Outline: (§1)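 Buffer or medium: LB broth culture medium. System: Escherichia coli EV36, a K1:K-12 hybrid strain. Detection: absorbance at 600 nm (OD600) 3 h after phage infection. Doses: 0.39–100 µM final compound, 1% DMSO. Schedule: 1.5 h compound pre-incubation, 37 °C, then 3 h phage infection.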

SMILES	cell growth (A600 at 3 h p.i., % of EV36+DMSO+T7 control); lower = more lysis
CCOc1ccc(-c2cc(NC(=O)c3c(F)cccc3F)c(C(=O)OC)s2)cc1	114% (inactive)
COC(=O)c1sc(-c2ccccc2)cc1NC(=O)c1c(F)cccc1F	111% (inactive)
Cc1onc(-c2ccccc2)c1C(=O)Nc1cc(-c2ccccc2)sc1C(=O)O	104% (inactive)

Tested on: E. coli EV36 T7 phage lysis, OD600 3 h
Experiment: as above
Conditions: not given
Outline: as §1

SMILES	IC50
Cc1ccc(C(=O)Nc2cc(-c3ccccc3)sc2C(=O)O)s1	41.7 µM (inactive)
O=C(Nc1cc(-c2ccccc2)sc1C(=O)O)c1cccc(F)c1	29.4 µM (inactive)
O=C(Nc1cc(-c2ccccc2)sc1C(=O)O)c1cc2ccccc2o1	7.11 µM (inactive)
O=C(Nc1cc(-c2ccccc2)sc1C(=O)O)c1cccs1	7.11 µM (inactive)
O=C(Nc1cc(-c2ccccc2)sc1C(=O)O)c1ccc(Cl)s1	15 µM (inactive)
O=C(O)c1sc(-c2ccccc2)cc1NC(=O)C1CCCC1	57.4 µM (inactive)
CCOc1ccc(-c2cc(NC(=O)c3cccc(Cl)c3)c(C(=O)O)s2)cc1	4.25 µM (inactive)
Cc1c(C(=O)Nc2cc(-c3ccccc3)sc2C(=O)O)oc2ccccc12	30.1 µM (inactive)
CCOc1ccc(-c2cc(NC(=O)c3c(F)cccc3F)c(C(=O)O)s2)cc1	0.71 µM (inactive)
O=C(Nc1cc(-c2ccccc2)sc1C(=O)O)c1cccc(Cl)c1	33.4 µM (inactive)
O=C(O)c1sc(-c2ccccc2)cc1NC(=O)C1CCCCC1	55 µM (inactive)
O=C(Nc1cc(-c2ccccc2)sc1C(=O)O)c1cc(Cl)c2c(c1)OCCO2	16 µM (inactive)
O=C(Nc1cc(-c2ccccc2)sc1C(=O)O)c1ccc(Br)o1	8.13 µM (inactive)
O=C(Nc1cc(-c2ccccc2)sc1C(=O)O)c1ccc2c(c1)OCCO2	12.7 µM (inactive)
CCOc1ccc(-c2cc(NC(=O)c3ccc(OC)c(OC)c3)c(C(=O)O)s2)cc1	7.72 µM (inactive)
